# Experimental data reported in the EternaBench riboswitch data.
# Tested on: MS2 coat protein
# Test: apparent Kd, MS2 coat protein; higher = weaker binding; RNA-MaP array; FMN 200 µM where present
# Procedure, shortened: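 Two titrations, one without ligand and one with constant ligand, were run with SNAP-549-labelled MS2 coat protein from 0.7 or 1.5 nM, doubling to 3 µM. The targets were designs transcribed by stalled E. coli RNA polymerase on Illumina sequencing-chip clusters, in 100 mM Tris-HCl pH 7.5, 80 mM KCl, 4 mM MgCl2, BSA, DTT, yeast tRNA and Tween-20. The apparent Kd is the median of filtered per-cluster binding-curve fits, with green signal normalised to red-channel RNA signal and control-cluster median Fmax.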
# [1] = designed as: ON switch for flavin mononucleotide, no ligand
# [2] = ligand present: flavin mononucleotide, designed as: ON switch for flavin mononucleotide
# [3] = designed as: OFF switch for flavin mononucleotide, no ligand
# [4] = ligand present: flavin mononucleotide, designed as: OFF switch for flavin mononucleotide
Sequence,apparent Kd [1],apparent Kd [2],apparent Kd [3],apparent Kd [4]
ACUUGGUUACAGAAGGGCAUUUAUAAUUAUCAUUACUCAUCCUAUGUUUGCAGGAUAUGUUUAACAUGAGGAUCACCCAUGUAC,171 nM,97.6 nM,–,–
ACUUGUAAGCAGAAGGCAGUCAUUAUAUUCGUCAUGUAGACAUGAGGAUCACCCAUGUAUAGUACUGAGGAUAUGCAUCGAUAG,–,–,7.84 nM,12.9 nM
ACUUUACGAGGAUAUACUGUCGGGCCUCGGGCGUCCCUGCGACAUGAGGAUCACCCAUGUAGAAGGCGUUUACU,–,–,20.6 nM,35.2 nM
AGAAACUACGAGAAGGACAUGUGGAAAAACGCAAACAUGAGGAUCACCCAUGUAGGAUAUCGUAGUUUCAGGAUCGUGAGAUCA,–,–,304 nM,367 nM
AGAAACUACGAGAAGGACAUGUGGAAAACCGCAAACAUGAGGAUCACCCAUGUAGGAUAUCGUAGUUUCAGGAUCGUGAGAUCA,–,–,772 nM,148 nM
AGAAAGGUAGGAUAUACGAAAAAAAAGGGUAGAAAAAAAACACAUGAGGAUCACCCAUGUAGAAGGACCAAAGA,–,–,28.9 nM,96.6 nM
AGAAAUUAGUGAGGAUAUGCAUAAUUUGUAGCUGCAGAAGGCACGGACCACAAGACAUGAGGAUCACCCAUGUGGUAUUUAGAU,–,–,26.8 nM,28 nM
AGAAAUUAGUGAGGAUAUGCUUAAAUUGUAGUUGCAGAAGGCACGGACCACAAGACAUGAGGAUCACCCAUGUGGUAUUUAGAU,–,–,28.9 nM,33 nM
AGACAGAUCGAGAAGGGAACAUGAGGAUCACCCAUGUGGAAGACUUGAUGUUCAGGAUAUCGAAAGCCUGAGUUAGAUGAAUUG,–,–,26.5 nM,115 nM
AGACUGAAGCAAGGAUAUUGUAAAGUUAUCGUACAAGAAGGUGCUGUUUAUGUCUCUUUACAUGAGGAUCACCCAUGUUUUUAA,22.6 nM,24.2 nM,–,–
AGACUGAAGCAAGGAUAUUGUAAGGUUAUCGUACAAGAAGGUGCUGUUUAUGUCUCUUUACAUGAGGAUCACCCAUGUUUUUAA,22.2 nM,23.5 nM,–,–
AGAGCCGGCACCGAGGAUAUUCAUAUUAAAACAUGAGGAUCACCCAUGUAGGCCAGAAGGCCUUGGGAGAAGGCGGAUCGGCUCG,707 nM,39.5 nM,–,–
AGAUAACAUGAGGAUCACCCAUGUGAGGAUAUUUACCCAAGAGCUUCGGCUCUCAGGUGGAGAAGGCACGUUGA,–,–,51.3 nM,76.8 nM
AGAUAACAUGUAGGAUAUCGAGGCCUGAGGCCUCGAGAAGGACAUGAGGAUCACCCAUGUUUGCCGAGCAUGGAAUCACGCACU,–,–,18.4 nM,54.6 nM
AGAUAGUUAUAACGCCAUCCCUACAUGAGGAUCACCCAUGUGCAGGAUAUAGGCUUGAAGCAGACCUAGAAGGGCACAGGCUGA,–,–,8.34 nM,22.2 nM
AGAUCCGCAGGAUAUGUCAAUUUACACAUGAGGAUCACCCAUGUGCCUUGUGUCAGCUUGAUAGAAGGGCGGACUA,–,–,330 nM,575 nM
AGAUGACAAAGUCAUCUCGCUUUGACAUGAGGAUCACCCAUGUAGGAUAUAUUACUCAAAGAGUAAUAGAAGGACAUGUGUCUG,–,–,49 nM,155 nM
AGAUGACAAAGUCAUCUUCAACGGACAUGAGGAUCACCCAUGUAGGAUAUGCUACUCAAAGAGUAGCAGAAGGACAUGUGUCUU,–,–,35 nM,193 nM
AGAUGGUCAGGAUAUGCGUGAAGAAUAAAACAAAUAACAACGCAGAAGGGACAUGAGGAUCACCCAUGUCAUCA,–,–,21.9 nM,17.3 nM
AGAUGUACCUAGGAUAUCCGUCGAAUUGGACUAGGAGAAGGAGGUACAUGAGGAUCACCCAUGUAUGACUCCUG,–,–,10.5 nM,13.1 nM
AGAUUACGAGGAUAUCGAGUUUAGUACAUGAGGAUCACCCAUGUUAUCCAGGUCUCGUUUCGAGAAGGCGUGAUUC,–,–,256 nM,92.3 nM

Sequence,apparent Kd [1],apparent Kd [2],apparent Kd [3],apparent Kd [4]
AGAUUGAAUGAGGAUAUCGAAGCGGGUACGAAGCGAGAAGGCAUGACAUGAGGAUCACCCAUGUAGUGUGGGUU,–,–,465 nM,435 nM
AGCACGAAAGUGCAACGAUGUACGAGAAGGACAUGAGGAUCACCCAUGUAGGAGUAACUCCAAAUGUAGGAUAUCGUACAUCGA,–,–,568 nM,79 nM
AGCACGAAAGUGCAACGAUGUAGCAGAAGGACAUGAGGAUCACCCAUGUAAGCAGUAUCUGCAAUGUAGGAUAUGCUACAUCGA,–,–,13.6 nM,119 nM
AGCACGAAAGUGCAACGAUGUAGCAGAAGGACAUGAGGAUCACCCAUGUAAGGUCUAUGACCAAUGUAGGAUAUGCUACAUCGA,–,–,6.62 nM,35 nM
AGCAGACGAGGAUAUAGAUUUGUUGACAUGAGGAUCACCCAUGUGAUCGAUCUAUUAUAUUUAGAAGGUGUCUGCU,–,–,12.9 nM,13.5 nM
AGCAUGCUAGGAUAUACGGGACAUUAGGGUUCGUUGUGUGGACAUGAGGAUCACCCAUGUAGAAGGAGCGUGCA,–,–,86.6 nM,374 nM
AGCAUGUGAGGAUAUGUGACCCUCGUCCGAAGGAUGAGGGAAUAGAAGGCACAUGAGGAUCACCCAUGUGAUGA,–,–,54.1 nM,156 nM
AGCCAACAUGAGGAUCACCCAUGUCUACAGGAUUAAGGAUAUGGGCAGGACUUCCCUGCACUAGAAGGUGAUCCAA,28.9 nM,251 nM,–,–
AGCUAGUCAGGAUAUACGUAAAUGUCGAAAGACGUAUUGGGACAUGAGGAUCACCCAUGUAGAAGGGACUAGCA,–,–,27.2 nM,108 nM
AGCUGGAGAGGAUAUACGUGAGUGAUAAAAGUCUGAUAACUACAUGAGGAUCACCCAUGUAGAAGGCUCUGGCA,–,–,66.2 nM,19.4 nM
AGCUGGUGACAGCAAGAAACUUCACAUGAGGAUCACCCAUGUAGAAGGCUGUACGGUUACCGUACAGAGGAUAUACAUUGAAGU,–,–,7.16 nM,13.3 nM
AGCUGGUGACAGCAUCGAGCUUAACAUGAGGAUCACCCAUGUAGAAGGCUGUACGGUUACCGUACAGAGGAUAUACAUAGCUCG,–,–,6.79 nM,7.04 nM
AGCUGGUUAGGAUAUACAUGAGGAUCACCCAUGUUAAAAAAAAAAAAAAGAUUAAAGUGUAGAAGGGAUUAGUA,–,–,40.4 nM,37.1 nM
AGCUGUGGCCAAGGAUAUCUAACCUUAAAUACCGACGUAUAGUCGGACAUGAGGAUCACCCAUGUGGAGAAGGUGGUCUCAGCA,–,–,25.3 nM,37.3 nM
AGGAAGUGAGGAUAUGCUGCUCGUCACUUGCGUGAUGAGUAGCAGAAGGCACAUGAGGAUCACCCAUGUAAAGA,–,–,40.2 nM,55.1 nM
AGGAUGUUAGGAUAUCGGAGAUGCGGGAGGAGGUGGAGGUACGAGAAGGAACAUGAGGAUCACCCAUGUGGAAG,–,–,20.3 nM,19.9 nM
AGGGAGGGCGUGGAGGCGGAGGGACGAGAAGGUACACAUGAGGAUCACCCAUGUAGAGUGGGAGGUAAGGAUAUUGGAUGGUGG,101 nM,66.9 nM,–,–
AGGGCUUAAUGGCCCUAUGAGAUGAGAAGGGUAGGAGGGUGGAAGUACAUGAGGAUCACCCAUGUACAGGAUAUCAUGCCGAUU,–,–,6.32 nM,6.07 nM
AGGGUAGACGUAGGAUAUACGGAAUGAAUGAAAGUAGAAGGAUGACAUGAGGAUCACCCAUGUGAAAUGAAAUGAUGAAGGGUG,–,–,579 nM,510 nM
AGGGUAGUAGGAUAUACAUGAGGAUCACCCAUGUUUCCAUUGCGUGACUGGUCCUAGUGUAGAAGGGCUAGCAC,–,–,18.6 nM,17.6 nM
AGGGUAUGAACAUGAGGAUCACCCAUGUACUAGGAAACGAAUGAGGAUAUCGAUAGCAAAGCUAUCGAGAAGGCAUGGGACCCU,322 nM,59.2 nM,–,–
